From PubChem
RGS16-Gao – modulators of RGS16 binding to Galphao, primary screen, biochemical, human proteins, multiplexed bead flow cytometry | Regulator of G-protein signaling 16 (Homo sapiens) + Guanine nucleotide-binding protein … | bead-based flow cytometry RGS16-Galphao binding, fluorescence; actives lie on both sides | binding response (% of control), % at 10 µM | 220,000 compounds, 0.38% hits | AID 1441, 2008;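 note: Galphao activated by GDP with aluminum fluoride before binding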
RGS8-Gao reg – RGS8-Galphao binding modulators, primary screen, biochemical, multiplexed bead flow cytometry | Guanine nucleotide-binding protein G(o) subunit alpha (Homo sapiens), P09471 | actives lie on both sides | response (percent of control binding), % at 10 µM | 220,000 compounds, 0.34% hits | AID 1423, 2008; in the data active = response below about 60% or above about 140%; inactive = in between;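 note: Galphao activated as the GDP aluminium fluoride complex binding bead-coupled RGS8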
Target sequence (P09471 whole entry, looked up): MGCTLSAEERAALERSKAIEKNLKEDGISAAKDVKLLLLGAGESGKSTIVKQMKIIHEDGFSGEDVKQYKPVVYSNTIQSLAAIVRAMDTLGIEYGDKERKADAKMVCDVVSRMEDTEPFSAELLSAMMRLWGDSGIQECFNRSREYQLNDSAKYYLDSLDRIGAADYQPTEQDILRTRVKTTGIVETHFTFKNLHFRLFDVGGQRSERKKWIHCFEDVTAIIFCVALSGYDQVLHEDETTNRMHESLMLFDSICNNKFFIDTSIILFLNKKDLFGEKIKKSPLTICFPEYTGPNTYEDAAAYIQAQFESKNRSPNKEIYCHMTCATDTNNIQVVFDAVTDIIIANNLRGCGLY
RGS7-Gao – RGS7-Galphao binding modulators, primary screen, biochemical, multiplexed bead flow cytometry. 220,000 compounds, 0.35% hits. Guanine nucleotide-binding protein G(o) subunit alpha (Homo sapiens), P09471. binding response (% of control), % at 10 µM. actives lie on both sides; in the data active = binding response below about 49% or above about 150%; inconclusive = no clear call, values can overlap the other calls; inactive = in between;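 note: fluorescent Galphao held in activated GDP-AlF4 state binding bead-coupled RGS7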
ABCB1 inh – ABCB1 efflux pump inhibitors, primary screen, cell-based, multiplex, flow cytometry, ABCG2 counter-screen; ATP-dependent translocase ABCB1 (Homo sapiens), P08183; CCRF-Adr cells, JC-1 efflux; inhibition, % at 6.6 µM; 190,000 compounds, 0.067% hits; AID 1326, 2008; in the data active = inhibition above about 40%;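 note: 0% = vehicle and 100% = reference inhibitor; higher value means more JC-1 retained so stronger ABCB1 efflux block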
RGS4-Gao reg – modulators of RGS4 binding to Galphao, primary screen, biochemical, multiplexed bead flow cytometry; Guanine nucleotide-binding protein G(o) subunit alpha (Homo sapiens), P09471; actives lie on both sides; binding response (% of control), % at 10 µM; 220,000 compounds, 0.33% hits; in the data active = binding response below about 49% or above about 150%; inactive = in between;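 note: fluorescent Galphao activated with aluminum fluoride binding bead-coupled RGS4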
ABCG2 block – ABCG2 efflux pump inhibitors, primary screen, multiplex with ABCB1, IgMXP3 cells, flow cytometry; Broad substrate specificity ATP-binding cassette transporter ABCG2 (Homo sapiens), Q9UNQ0; JC-1 efflux; inhibition, % at 6.6 µM; 190,000 compounds, 0.1% hits; AID 1325, 2008;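 active = inhibition above 80%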;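 note: 0% = DMSO and 100% = nicardipine control wells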
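Test system: ABCG2 IgMXP3 and barcoded ABCB1 CCRF-Adr cell mix; Schedule: cells with compound and JC-1, 10 min at 25 °C, rotating, no wash; Technique: flow cytometry of retained JC-1 fluorescence; Measure: % inhibition of efflux relative to nicardipine and DMSO; Controls: nicardipine high and DMSO low controls.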
RGS-Gao – modulators of RGS–Galpha-o binding, primary screen, biochemical, multiplexed beads, flow cytometry, RGS4/7/8/16/19; AID 1504, 2009; shares compounds with RGS16-Gao; 1,600 compounds, 99% hits; multiplexed bead flow cytometry; RGS4–Galpha-o binding response, % at 10 µM;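 note: fluorescently labeled Galpha-o bound to GDP with aluminium fluoride binding biotinylated RGS beads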
Avidin counter – disruption of biotin probe capture by avidin, counter-screen for RGS protein interaction modulators, biochemical, flow cytometry, bead-based; shares compounds with RGS16-Gao; streptavidin beads, fluorescein-biotin binding; inhibition, % at 10 µM; 1,700 tested, under 10 active;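 active = inhibition above 50%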;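 note: median green fluorescence of gated singlet beads compared with DMSO control wells; 0% = DMSO wells and 100% = complete loss of bead fluorescence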
RGS8-Gao confirm – RGS8-Galphao binding modulators, confirmation, biochemical, multiplexed bead flow cytometry, single concentration | shares compounds with RGS16-Gao | bead-based flow cytometry RGS8-Galphao binding, fluorescence; actives lie on both sides | binding response (% of control), % at 10 µM | 1,700 compounds, 3% hits; in the data active = binding response below about 72% or above about 130%; inactive = in between;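 note: Galphao activated as GDP AlF4 complex before binding bead RGS8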
RGS7-Gao confirm – RGS7-Galphao binding modulators, confirmation, biochemical, multiplexed bead flow cytometry, single concentration; shares compounds with RGS16-Gao; bead-based flow cytometry RGS7-Galphao binding; actives lie on both sides; response (percent of control binding), % at 10 µM; 1,700 compounds, 7.8% hits; AID 1837, 2009; in the data active = response below about 75% or above about 130%; inactive = in between;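 note: fluorescent Galphao activated with GDP and aluminum fluoride binding bead-coupled RGS7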
RGS16-Gao conf – modulators of RGS16-Galphao protein binding, confirmation, biochemical, single concentration, multiplexed bead flow cytometry; shares compounds with RGS16-Gao; bead-based flow cytometry; actives lie on both sides; response (% of control binding), % at 10 µM; 1,700 compounds, 4% hits; AID 1838, 2009; in the data active = response below about 74% or above about 130%; inactive = in between;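 note: Galphao activated as the GDP aluminium fluoride complex binding bead-coupled RGS16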
RGS4-Gao confirm – modulators of RGS4-Galphao protein binding, confirmation, biochemical, single concentration, multiplexed bead flow cytometry; shares compounds with RGS16-Gao; binding response (% of control), % at 10 µM; 1,700 compounds, 4% hits; AID 1840, 2009; actives lie on both sides; in the data active = binding response below about 74% or above about 130%; inactive = in between
RGS19-Gao single – regulators of RGS19-Galphao binding, confirmation, biochemical, single point, multiplexed bead flow cytometry. bead-based flow cytometry RGS19-Galphao binding; actives lie on both sides. shares compounds with RGS16-Gao. 1,700 compounds, 5% hits. response (percent of control binding), % at 10 µM; in the data active = response below about 50% or above about 160%; inactive = in between;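 note: 100% = no compound control and 0% = blank background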
Target sequence (P09471 whole entry, looked up): as above
Target sequence (P49795 whole entry, looked up): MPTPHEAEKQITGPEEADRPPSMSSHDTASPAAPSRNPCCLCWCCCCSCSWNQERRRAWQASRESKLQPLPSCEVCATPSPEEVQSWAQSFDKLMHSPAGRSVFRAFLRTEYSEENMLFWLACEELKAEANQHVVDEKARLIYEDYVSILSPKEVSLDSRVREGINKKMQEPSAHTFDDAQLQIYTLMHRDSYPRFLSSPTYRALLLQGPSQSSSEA
* hit, by the source's call; i = inactive; ? = inconclusive; / = not tested or not shown; [ ] = another dose, or the depositor's remark. Shown are actives, neighbours in structure and some others; about 0.9% of the full set was active somewhere. Unless noted, the rule behind the calls is not given here.

SMILES	RGS16-Gao	RGS8-Gao reg	RGS7-Gao	ABCB1 inh	RGS4-Gao reg	ABCG2 block	RGS-Gao	Avidin counter	RGS8-Gao confirm	RGS7-Gao confirm	RGS16-Gao conf	RGS4-Gao confirm	RGS19-Gao single
CC(=O)c1cccc(NS(=O)(=O)c2ccc(N/C=C/C(=O)c3ccc(F)cc3)cc2)c1	103.1	100.6	105.2	-0.8	104.3	-2.2	/	/	/	/	/	/	/
CC(NC(=O)C(C)(C)C)C(c1cccs1)N1CCOCC1 (configuration not stated)	104.5	103.9	?	/	106.0	/	/	/	/	/	/	/	/
COc1ccc(CCN=C(N)NS(=O)(=O)c2ccc(C)c(C)c2)cc1	101.4	97.8	97.8	0.5	98.7	5.4	/	/	/	/	/	/	/
COc1cc2c(cc1OC)C(C1C(=O)CC(C)(C)CC1=O)N(C(=O)CCl)CC2 (configuration not stated)	17.5*	73.5	92.0	0.7	90.2	2.2	90.2*	0.0	99.2	99.1	101.3	100.4	102.6
Cc1ccccc1NC(=O)N1CCN(c2ncccn2)CC1	98.7	98.8	99.3	1.9	99.4	3.7	/	/	/	/	/	/	/
CCC(=O)Nc1cc(-c2nn(CC(=O)N3CCCCC3)c(=O)c3ccccc23)ccc1N1CCOCC1	108.5	100.1	155.4*[activator]	0.9	117.0	9.9	117.0*	-1.6	103.6	99.6	102.9	101.3	111.6
O=C(NC(=S)Nc1ccc(N2CCCCC2)cc1)c1ccc2c(c1)OCCO2	204.0*[activator]	124.8	107.3	1.3	106.8	53.7	106.8*	-0.3	102.2	98.4	99.5	96.8	100.8
CCOc1ccc(Br)cc1-c1noc(-c2cccs2)n1	-8.5	8.4*	12.0*	0.7	21.3*	7.1	/	0.0	98.6	96.8	96.4	96.8	100.0
CC(C)=Cc1c(O)nc2ccccn2c1=O	62.3	87.1	96.5	0.4	97.6	-0.1	/	/	/	/	/	/	/
COc1ccc(S(=O)(=O)N(CC(=O)N2CCOCC2)Cc2ccccc2)cc1	119.0	98.0	217.0*[activator]	0.5	119.4	-1.6	119.4*	1.4	98.0	99.1	96.8	97.8	100.8
CC1CN/C(=C\C(=O)c2ccccc2)C(=O)N1 (configuration not stated)	41.6	56.4*	43.7*	0.4	49.4*	1.3	/	i	100.7	106.1	106.0	101.6	103.7
CCN1/C(=C/C(C)=C/c2sc3ccccc3[n+]2CC)Sc2ccccc21	39.1	53.2*	79.6	0.9	56.8	-11.3	56.8*	-4.8	83.9	92.5	80.0	97.9	83.8
COCCN1C(=O)c2ccccc2C(C(=O)NCCCN2CCCC2)C1c1c[nH]c2ccccc12 (configuration not stated)	32.4	41.6*	33.5*	0.5	38.4*	29.5	/	1.0	104.6	94.3	100.7	98.7	92.9
CC(=O)Nc1ccc(NC(=S)Nc2ccccc2)cc1	/	/	/	0.1	/	-0.8	/	1.6	102.6	108.6	102.7	105.7	103.8
CCCC1=NN(c2ccc([N+](=O)[O-])cc2)C(=O)/C1=C/N(C)C	123.5	103.1	101.0	0.8	98.1	27.4	/	/	/	/	/	/	/
Cc1cccc(C)c1NC(=O)C[N+](C)(C)CC(O)COc1cccc2ccccc12 (configuration not stated)	101.9	100.0	102.0	0.4	102.7	1.1	/	/	/	/	/	/	/
CC1CC(=O)C(C2c3ccccc3CCN2C(=O)CCl)C(=O)C1 (configuration not stated)	99.9	100.3	106.2	-0.1	99.0	-0.7	/	/	/	/	/	/	/
CC(C)c1ccccc1NC(=S)N(C)C	-25.4*	10.2*	?	/	-47.1*	/	/	-0.4	102.4	101.4	102.5	101.9	96.4
Cc1cc(C)c(C#N)c(SCCS(=O)(=O)c2ccc(C(C)(C)C)cc2)n1	/	/	/	1.1	/	6.0	/	3.0	100.4	96.9	98.0	97.1	92.5
CC1=NN(C(C#N)c2ccc([N+](=O)[O-])cc2)C(C)(C)C1 (configuration not stated)	122.5	105.9	?	/	107.5	/	/	/	/	/	/	/	/
O=C(NCc1ccc2c(c1)OCO2)c1cccc([N+](=O)[O-])c1	/	/	/	0.1	/	1.2	/	2.2	101.0	99.6	102.7	101.2	96.2
O=C(CN1CCN(C(=O)c2ccco2)CC1)Nc1ccc2c(c1)OCCO2	108.5	98.6	178.4*[activator]	0.2	121.8	8.9	121.8*	0.3	96.7	94.5	95.3	99.3	98.1
COc1ccc(-n2c(C)cc(/C=C3/SC(=S)N(C)C3=O)c2C)cc1	-2.3*	2.9*	-5.5*	3.1	-20.3*	11.5	/	3.0	98.6	103.9	97.9	98.2	102.7
C=CCNC(=O)NC(=O)COC(=O)c1ccccc1Sc1ccc(C(F)(F)F)cc1[N+](=O)[O-]	184.1*[activator]	118.3	102.9	1.2	106.1	6.0	106.1*	-0.3	104.8	111.8	108.3	107.7	108.5
CCCC(=O)Nc1ccc(C(=O)Nc2nnc(COC)s2)cc1	104.6	103.6	105.2	1.3	106.0	10.6	/	/	/	/	/	/	/
